Source: PubChem BioAssay
proCasp7 act – counter-screen: procaspase-7 (human) activation. 0.093% of 330,000 active. activation, % at 8.5 µM. recombinant procaspase-7, Ac-DEVD-pNA absorbance 405 nm; D23A/D198A/D206A triple mutant, cannot self-cleave; scale: DMSO 0, 5 µM enzyme 100. AID 463210;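 active = percent activation above the screen-wide mean plus 3 SD, cut at about 25% in these data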
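signal = Epi-absorbance of released pNA at 405 nm, two timepoints | assay system = Uncleavable procaspase-7 mutant enzyme | reagent = Ac-DEVD-pNA substrate, 400 µM as added | times = 1 h enzyme–compound preincubation and 2 h substrate reaction, both 25 °C | benchmarks = low DMSO alone, high DMSO plus 5 µM PC-7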
sPLA2-III inh – Blocks human group III sPLA2 activity; AID 743126; QFRET BODIPY PC-A2 liposome hydrolysis, fluorescence; inhibition, % at 12.2 µM; 0.56% of 370,000 active;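 active = inhibition above mean plus 3 SD of compounds lying within the high and low control bounds, cut at about 19% in these data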
procasp3 activ – procaspase-3 (human) activation; recombinant procaspase-3 D3A, Ac-DEVD-pNA absorbance 405 nm; activation, % at 8.5 µM; 0.11% of 330,000 active; AID 463141;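 active = activation above the mean of all tested compounds plus 3 SD, cut at about 21% in these data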
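Compound: 8.5 µM single point, 0.8% DMSO / Material: Autoprocessing-dead procaspase-3 D3A mutant enzyme / Timing: 1 h preincubation plus 2 h reaction at 25 °C / Medium: Zinc-free HEPES/NaCl buffer with 0.01% Triton X-100 at pH 7.4 / Technique: 405 nm absorbance of p-nitroaniline, reads at 0 and 120 min / Repeats: one well per compound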
PLC-gamma1 inh – PLC-gamma1 (human) inhibition, primary screen | purified PLC-gamma1, fluorogenic substrate, fluorescence | 0.84% of 370,000 active | inhibition, % at 12.2 µM | AID 720700 | P19174; in the data active = inhibition above about 9.5%
Target sequence (P19174 whole entry, looked up): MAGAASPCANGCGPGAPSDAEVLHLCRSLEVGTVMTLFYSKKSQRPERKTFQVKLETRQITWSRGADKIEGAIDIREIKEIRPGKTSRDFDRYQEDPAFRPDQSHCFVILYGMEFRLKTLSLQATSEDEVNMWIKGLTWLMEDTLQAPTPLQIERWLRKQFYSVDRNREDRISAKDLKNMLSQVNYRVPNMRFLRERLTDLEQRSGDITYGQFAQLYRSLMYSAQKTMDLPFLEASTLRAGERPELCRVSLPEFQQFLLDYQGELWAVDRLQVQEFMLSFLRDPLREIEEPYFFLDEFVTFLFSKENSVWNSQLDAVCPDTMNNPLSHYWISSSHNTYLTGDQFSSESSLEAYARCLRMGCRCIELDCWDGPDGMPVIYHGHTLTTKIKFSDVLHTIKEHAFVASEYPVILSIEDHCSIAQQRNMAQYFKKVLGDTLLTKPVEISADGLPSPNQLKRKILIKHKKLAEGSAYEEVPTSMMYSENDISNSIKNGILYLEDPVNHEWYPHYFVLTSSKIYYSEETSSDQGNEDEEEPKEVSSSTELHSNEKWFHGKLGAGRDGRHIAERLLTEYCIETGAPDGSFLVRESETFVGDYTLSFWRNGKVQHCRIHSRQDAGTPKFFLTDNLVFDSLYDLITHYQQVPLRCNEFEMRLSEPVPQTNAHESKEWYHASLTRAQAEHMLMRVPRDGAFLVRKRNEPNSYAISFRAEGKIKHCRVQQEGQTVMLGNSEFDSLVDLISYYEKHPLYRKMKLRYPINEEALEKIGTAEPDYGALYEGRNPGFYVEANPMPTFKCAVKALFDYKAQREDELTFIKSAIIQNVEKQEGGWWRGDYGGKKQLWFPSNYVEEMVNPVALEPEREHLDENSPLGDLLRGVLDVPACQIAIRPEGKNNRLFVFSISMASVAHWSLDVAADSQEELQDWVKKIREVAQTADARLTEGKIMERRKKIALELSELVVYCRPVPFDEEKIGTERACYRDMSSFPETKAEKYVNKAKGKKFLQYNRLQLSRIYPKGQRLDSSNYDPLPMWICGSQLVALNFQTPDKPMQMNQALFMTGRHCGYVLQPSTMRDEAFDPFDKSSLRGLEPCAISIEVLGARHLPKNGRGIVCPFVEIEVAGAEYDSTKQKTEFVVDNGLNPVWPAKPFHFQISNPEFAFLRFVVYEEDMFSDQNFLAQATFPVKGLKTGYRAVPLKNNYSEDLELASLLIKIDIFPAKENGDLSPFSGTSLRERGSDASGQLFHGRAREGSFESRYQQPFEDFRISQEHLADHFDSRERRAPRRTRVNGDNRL
PLC-beta3 inh – PLC-beta3 (human) inhibition, primary screen; inhibition, % at 12.2 µM; Q01970; Purified PLC-beta3, fluorogenic substrate, fluorescence; AID 720704; 0.18% of 370,000 active; in the data active = inhibition above about 11%
sPLA2 confirm – human GIII-sPLA2 inhibition, confirmation. shares compounds with sPLA2-III inh. recombinant hGIII-sPLA2, BODIPY PC-A2 QFRET fluorescence. inhibition, % at 12.2 µM. 34% of 2,000 active. AID 743280;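 active = mean inhibition across triplicates above the hit cutoff set in the earlier primary screen, cut at about 19% in these data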
535nm interf – optically interferes with 535nm fluorescence in sPLA2 counter-screen; shares compounds with sPLA2-III inh; BODIPY FL product fluorescence interference, QFRET; 8.5% of 2,000 active; inhibition, % at 12.2 µM;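 active = average inhibition above the solvent-only control mean plus 3 SD, cut at about 6% in these data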
BODIPY interf DR – interferes with 535nm fluorescence in dose response counter-screen; shares compounds with sPLA2-III inh; BODIPY FL product fluorescence interference, cell-free; IC50, µM; 240 tested, under 10 active;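 active = IC50 at or below 10 µM; inactive = IC50 above 10 µM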
Numbers stand for hits. The list is not random: actives were taken first. Their share in the collection is about 1.6%.

For COc1ccccc1CCNC(=O)c1cc(-c2ccccn2)nc2ccccc12 the results were sPLA2-III inh 19.5, PLC-gamma1 inh inactive, PLC-beta3 inh inactive, sPLA2 confirm inactive and 535nm interf inactive.
Screening CCOC(=O)C1=C(c2ccccc2)NC(=S)NC1c1cc([N+](=O)[O-])ccc1OC (stereo unspecified) returned proCasp7 act inactive, sPLA2-III inh 23, procasp3 activ inactive, PLC-gamma1 inh inactive, PLC-beta3 inh inactive, sPLA2 confirm inactive and 535nm interf inactive.
Screening COc1ccc(S(=O)(=O)N2CCCCCC2)cc1C(=O)NCc1cccs1 returned proCasp7 act inactive, sPLA2-III inh inactive, procasp3 activ inactive, PLC-gamma1 inh inactive and PLC-beta3 inh inactive.
CCC(O)(c1ccc(NC(=O)OC(C)(C)C)cc1)c1cc(OC)cc(OC)c1 (stereo unspecified) was read as sPLA2-III inh inactive, PLC-gamma1 inh inactive and PLC-beta3 inh inactive.
`CN(C(=O)Nc1ccc(Cl)c(Cl)c1)c1ccccc1C(=O)O` gave proCasp7 act inactive, sPLA2-III inh 21, procasp3 activ inactive, PLC-gamma1 inh inactive, PLC-beta3 inh inactive, sPLA2 confirm inactive and 535nm interf inactive.
Screening Cc1ccc(NC(=S)NNC(=O)CSc2nnc(-c3ccc(Cl)cc3)n2C2CCCCC2)cc1 returned proCasp7 act inactive, sPLA2-III inh 23, procasp3 activ inactive, PLC-gamma1 inh inactive, PLC-beta3 inh inactive, sPLA2 confirm 30, 535nm interf inactive and BODIPY interf DR inactive.
For CC1CCN(c2c([N+](=O)[O-])c(=O)oc3ccccc23)CC1 the results were proCasp7 act inactive, sPLA2-III inh 21, procasp3 activ inactive, PLC-gamma1 inh inactive, PLC-beta3 inh inactive, sPLA2 confirm inactive and 535nm interf inactive.
CCNc1nc2c(c(=O)[nH]c(=O)n2C)n1CC(C)C was read as proCasp7 act inactive, sPLA2-III inh inactive, procasp3 activ inactive, PLC-gamma1 inh inactive and PLC-beta3 inh inactive.
Screening NC(c1csc(NC(=O)Nc2ccccc2)n1)C1CCCCC1 (stereo unspecified) returned sPLA2-III inh 22, PLC-gamma1 inh inactive, PLC-beta3 inh inactive, sPLA2 confirm inactive and 535nm interf inactive.
Screening O=C(NC(=S)NNC(=O)c1ccccc1O)c1ccccc1 returned proCasp7 act inactive, sPLA2-III inh 31, procasp3 activ inactive, PLC-gamma1 inh inactive, PLC-beta3 inh inactive, sPLA2 confirm 25 and 535nm interf inactive.
For OC1c2cc(Br)ccc2N=C2CCCCCN21 (stereo unspecified) the results were sPLA2-III inh 20.1, PLC-gamma1 inh inactive, PLC-beta3 inh inactive, sPLA2 confirm inactive and 535nm interf inactive.
O=c1c2cc([N+](=O)[O-])cc([N+](=O)[O-])c2[nH]n1-c1ccccc1 was read as proCasp7 act inactive, sPLA2-III inh 21, procasp3 activ inactive, PLC-gamma1 inh inactive, PLC-beta3 inh inactive, sPLA2 confirm 27 and 535nm interf inactive.
O=C(NNC(=O)C1CCN(S(=O)(=O)c2c(Cl)cccc2Cl)CC1)c1ccccc1O was read as proCasp7 act inactive, sPLA2-III inh 25, procasp3 activ inactive, PLC-gamma1 inh inactive, PLC-beta3 inh inactive, sPLA2 confirm inactive and 535nm interf inactive.
COC(=O)c1ccc(N=NN2CCOCC2)cc1 was read as proCasp7 act inactive, sPLA2-III inh inactive, procasp3 activ inactive, PLC-gamma1 inh inactive and PLC-beta3 inh inactive.
`CCOC(=O)CCCCCC(=O)Nc1ccc2c(c1)C(=O)N([C@@H](C)CO)C[C@H](C)[C@H](CN(C)C(=O)Nc1ccc(C(F)(F)F)cc1)OCCCC[C@H](C)O2` gave sPLA2-III inh inactive, PLC-gamma1 inh inactive and PLC-beta3 inh inactive.
Screening O=C(c1ccc(F)cc1F)N1CCC(Oc2cccnc2)CC1 returned sPLA2-III inh inactive, PLC-gamma1 inh inactive and PLC-beta3 inh inactive.
Screening Cc1ccccc1C(=O)NNC(=S)NC(=O)c1ccccc1 returned proCasp7 act inactive, sPLA2-III inh inactive, procasp3 activ inactive, PLC-gamma1 inh inactive and PLC-beta3 inh inactive.
